Measured values from ChEMBL document CHEMBL3600318, “Chemical synthesis of tetracyclic terpenes and evaluation of antagonistic activity on endothelin-A receptors and voltage-gated calcium channels” (Bioorg Med Chem, 2015).
The source made the active and inactive calls. The rule behind the calls is not given here.

Assays:
[1] = (§1) Antagonist activity at endothelin A receptor in Mongolian gerbil spiral modiolar artery assessed as inhibition of ET-1-induced vasoconstriction at 0.1 to 1 uM […] followed by compound washout and again ET-1 addition by video microscopic analysis; format: tissue-based, Meriones unguiculatus
Meriones unguiculatus = organism: Meriones unguiculatus; experiment: as §1; format: tissue-based
Endothelin-1 receptor [2] = biological target: T1, Endothelin-1 receptor (Rattus norvegicus, UniProt P26684); experiment: Antagonist activity at endothelin A receptor in rat A7r5 cells assessed as inhibition of ET-1-induced increase in cytosolic free Ca2+ level treated 1 min prior to ET-1 addition by fura-2 dye-based spectrofluorometric analysis; format: functional, cell-based
T1 sequence (P26684 whole entry): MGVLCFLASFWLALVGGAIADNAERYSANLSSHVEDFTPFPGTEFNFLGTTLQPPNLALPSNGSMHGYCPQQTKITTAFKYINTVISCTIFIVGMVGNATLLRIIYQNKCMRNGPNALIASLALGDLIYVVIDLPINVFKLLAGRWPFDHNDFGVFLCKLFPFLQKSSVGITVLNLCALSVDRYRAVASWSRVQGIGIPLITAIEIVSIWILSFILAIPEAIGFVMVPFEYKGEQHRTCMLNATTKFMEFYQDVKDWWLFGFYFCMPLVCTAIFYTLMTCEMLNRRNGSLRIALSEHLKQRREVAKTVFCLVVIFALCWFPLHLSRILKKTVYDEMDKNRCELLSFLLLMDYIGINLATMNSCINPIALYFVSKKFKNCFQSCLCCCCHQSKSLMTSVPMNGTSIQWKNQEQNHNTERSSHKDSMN

Endothelin-1 receptor [3] = biological target: T1, Endothelin-1 receptor; experiment: Antagonist activity at endothelin A receptor in Wistar rat thoracic aorta strips assessed as inhibition of ET1-induced vasoconstriction preincubated for 5 mins followed by ET1 addition
[4] = biological target: Voltage-dependent T-type calcium channel subunit alpha-1H (Mus musculus) (UniProt O88427); experiment: Inhibition of Cav3.2 T-type channel in C57/BC6 mouse DRG neurons assessed as inhibition of low-voltage activated Ca2+ currents by patch clamp method
Sequence of Voltage-dependent T-type calcium channel subunit alpha-1H (Mus musculus) (O88427 whole entry): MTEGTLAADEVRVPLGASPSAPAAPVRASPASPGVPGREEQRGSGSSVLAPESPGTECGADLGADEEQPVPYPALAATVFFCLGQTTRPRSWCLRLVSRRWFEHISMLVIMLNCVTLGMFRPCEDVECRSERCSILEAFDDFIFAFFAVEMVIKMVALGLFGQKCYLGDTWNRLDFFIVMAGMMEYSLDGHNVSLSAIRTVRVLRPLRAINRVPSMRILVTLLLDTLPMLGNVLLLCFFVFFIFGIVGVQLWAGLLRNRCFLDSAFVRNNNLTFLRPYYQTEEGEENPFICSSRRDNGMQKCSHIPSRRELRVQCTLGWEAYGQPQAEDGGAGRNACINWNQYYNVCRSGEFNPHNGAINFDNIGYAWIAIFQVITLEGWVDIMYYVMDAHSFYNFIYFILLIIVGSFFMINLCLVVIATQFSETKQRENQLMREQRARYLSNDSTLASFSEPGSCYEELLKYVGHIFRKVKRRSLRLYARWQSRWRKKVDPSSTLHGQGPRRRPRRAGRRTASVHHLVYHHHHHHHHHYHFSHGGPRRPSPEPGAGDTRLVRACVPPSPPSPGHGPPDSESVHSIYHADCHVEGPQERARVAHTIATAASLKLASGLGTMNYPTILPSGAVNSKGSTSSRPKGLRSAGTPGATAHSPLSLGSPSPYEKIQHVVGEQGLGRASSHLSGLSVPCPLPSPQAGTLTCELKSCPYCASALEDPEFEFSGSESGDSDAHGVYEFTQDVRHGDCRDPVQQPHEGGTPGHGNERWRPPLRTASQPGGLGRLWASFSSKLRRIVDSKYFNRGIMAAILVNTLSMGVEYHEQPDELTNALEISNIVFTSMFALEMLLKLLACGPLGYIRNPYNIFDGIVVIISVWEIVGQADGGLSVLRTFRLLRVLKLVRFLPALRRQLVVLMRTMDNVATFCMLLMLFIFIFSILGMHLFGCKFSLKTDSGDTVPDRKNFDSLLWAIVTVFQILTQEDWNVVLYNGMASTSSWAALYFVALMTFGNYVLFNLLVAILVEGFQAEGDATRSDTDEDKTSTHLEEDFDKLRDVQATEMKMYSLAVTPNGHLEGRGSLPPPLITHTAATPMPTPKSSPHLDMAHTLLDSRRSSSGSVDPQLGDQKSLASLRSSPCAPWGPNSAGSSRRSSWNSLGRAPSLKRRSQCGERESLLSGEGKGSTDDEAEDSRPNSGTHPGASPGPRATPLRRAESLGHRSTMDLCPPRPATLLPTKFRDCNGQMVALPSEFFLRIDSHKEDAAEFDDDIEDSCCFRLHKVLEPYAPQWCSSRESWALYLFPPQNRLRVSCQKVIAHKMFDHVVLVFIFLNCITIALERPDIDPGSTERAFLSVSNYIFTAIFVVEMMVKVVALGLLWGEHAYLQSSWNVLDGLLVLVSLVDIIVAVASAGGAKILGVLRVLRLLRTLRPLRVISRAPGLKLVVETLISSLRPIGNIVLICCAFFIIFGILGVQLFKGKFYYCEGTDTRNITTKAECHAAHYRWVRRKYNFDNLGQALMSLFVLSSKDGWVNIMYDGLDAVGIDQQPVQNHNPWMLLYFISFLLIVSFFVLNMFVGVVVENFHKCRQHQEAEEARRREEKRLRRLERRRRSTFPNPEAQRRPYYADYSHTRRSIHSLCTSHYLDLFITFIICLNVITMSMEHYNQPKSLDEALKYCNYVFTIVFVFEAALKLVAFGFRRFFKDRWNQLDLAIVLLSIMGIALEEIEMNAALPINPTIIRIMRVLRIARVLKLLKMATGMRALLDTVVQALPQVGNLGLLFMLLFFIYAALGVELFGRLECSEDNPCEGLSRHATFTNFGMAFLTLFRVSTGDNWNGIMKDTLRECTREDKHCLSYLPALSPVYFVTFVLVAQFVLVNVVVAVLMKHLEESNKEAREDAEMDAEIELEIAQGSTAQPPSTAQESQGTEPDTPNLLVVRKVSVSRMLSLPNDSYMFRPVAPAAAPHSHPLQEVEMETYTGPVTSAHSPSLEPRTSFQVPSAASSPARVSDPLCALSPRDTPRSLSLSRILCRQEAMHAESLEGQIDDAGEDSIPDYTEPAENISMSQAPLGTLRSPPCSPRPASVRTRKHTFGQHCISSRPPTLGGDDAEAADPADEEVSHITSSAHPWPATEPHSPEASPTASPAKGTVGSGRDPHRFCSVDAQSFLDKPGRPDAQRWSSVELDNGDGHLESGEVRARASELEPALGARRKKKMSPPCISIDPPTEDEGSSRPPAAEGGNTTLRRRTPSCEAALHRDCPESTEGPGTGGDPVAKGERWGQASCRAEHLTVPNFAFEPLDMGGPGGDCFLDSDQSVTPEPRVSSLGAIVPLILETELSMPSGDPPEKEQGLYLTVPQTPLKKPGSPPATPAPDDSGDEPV
How it was run: (§2)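 Whole-cell voltage clamp at about 21 °C on large acutely dissociated DRG neurons from 1-2-month C57/BC6 mice, used within 2 days. Holding potential -90 mV, 100-ms steps in 10 mV increments every 2 s, giving low- and high-voltage-activated Ca2+ currents. Bath-applied compound 0.1–3 µM, vehicle 0.1% DMSO. IC50 from a logistic fit, mean ± SEM, n = 4 per point.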

Mus musculus [5] = organism: Mus musculus; experiment: Inhibition of L-type Ca2+ channel in C57/BC6 mouse DRG neurons assessed as inhibition of high-voltage activated Ca2+ currents by patch clamp method; how it was run: as §2
Mus musculus [6] = organism: Mus musculus; experiment: Inhibition of voltage-gated sodium channel in C57/BC6 mouse DRG neurons assessed as inhibition of voltage activated Na+ currents at 0.1 to 0.3 uM by patch clamp method
How it was run: (§3)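 Whole-cell voltage clamp at about 21 °C on acutely dissociated mouse DRG neurons. TTX-sensitive inward Na+ currents elicited by steps to 0 mV for 20 ms, outward K+ currents by steps to 70 mV for 300 ms, at 0.1 Hz; stable 30 min under control. Compound bath-applied, time course followed; vehicle 0.1% DMSO.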

Mus musculus [7] = organism: Mus musculus; experiment: Inhibition of voltage-gated potassium channel in C57/BC6 mouse DRG neurons assessed as inhibition of voltage activated […] currents at 0.1 to 0.3 uM by patch clamp method; how it was run: as §3
Mus musculus [8] = organism: Mus musculus; experiment: Inhibition of voltage-gated sodium channel in C57/BC6 mouse DRG neurons assessed as inhibition of voltage activated Na+ currents at 3 uM by patch clamp method; how it was run: as §3
Mus musculus [9] = organism: Mus musculus; experiment: Inhibition of voltage-gated potassium channel in C57/BC6 mouse DRG neurons assessed as inhibition of voltage activated […] currents at 3 uM by patch clamp method; how it was run: as §3

SMILES	pA2 [1]	A2 (Meriones unguiculatus) [nM]	also measured
CC1(C)CC[C@]2(C(=O)O)CC[C@]3(COC(=O)/C=C/c4ccc(O)c(O)c4)C(=CC[C@@H]4[C@@]5(C)CCC(=O)C(C)(C)[C@@H]5CC[C@]43C)[C@@H]2C1	7.1	85	IC50 (Endothelin-1 receptor [2]): 0.011 µM; Ki (Endothelin-1 receptor [3]): 0.066 µM
CC1(C)[C@@H]2CC[C@]3(C)[C@H](CC[C@@H]4CC=C(O[Si](C)(C)C(C)(C)C)C[C@]43C=N)[C@@]2(C)CCC12OCCO2 (single isomer, unassigned; (-))	7	93	inhibition [4]: Dose-dependent effect; inhibition (Mus musculus [5]): Dose-dependent effect; inhibition (Mus musculus [6]): inactive; inhibition (Mus musculus [7]): inactive; inhibition (Mus musculus [8]): Active; inhibition (Mus musculus [9]): Active
CC1(C)[C@@H]2CC[C@]3(C)[C@H](CC[C@@H]4CC[C@@]5(O)C[C@]43C=N5)[C@@]2(C)CCC12OCCO2	6.5	–	–
CC1(C)C(=O)CC[C@]2(C)[C@H]3CCc4ccc(OCCO)cc4[C@]3(C)CC[C@@H]12	6.5	–	–
CC1(C)C(=O)CC[C@]2(C)[C@H]3CCc4ccc(O)cc4[C@]3(C)CC[C@@H]12	6.7	–	–

Continued, in another order:

pA2 [1]	A2 (Meriones unguiculatus) [nM]	SMILES	also measured
6.7	–	CC1(C)C(=O)CC[C@]2(C)[C@H]3CC[C@@H]4CCC(=O)C=C4[C@]3(C)CC[C@@H]12	–
6.9	134	CC1(C)C(=O)CC[C@]2(C)[C@H]3CC[C@@H]4CCC(=O)C[C@@]4(C#N)[C@]3(C)CC[C@@H]12	–
